# Test results from ChEMBL document CHEMBL4339193, “Phenotypic Screening-Based Identification of 3,4-Disubstituted Piperidine Derivatives as Macrophage M2 Polarization Modulators: An Opportunity for Treating Multiple Sclerosis” (J Med Chem, 2019).
# The source made the active and inactive calls. The calls are words filed in the database; no cut-off is given here.
# What was measured:
# [1] = system: RAW264.7; assay: Modulation of M2 polarization in mouse RAW264.7 cells assessed as up regulation of IL13RA1 mRNA expression at 300 nM measured after 24 hrs by qRT-PCR analysis; type: functional, cell-based
# [2] = system: RAW264.7; assay: Inhibition of M1 polarization in mouse RAW264.7 cells assessed as down regulation of TNFRSF10C mRNA expression at 300 nM measured after 24 hrs by qRT-PCR analysis; type: functional, cell-based
# [3] = system: Mus musculus; assay: Antiinflammatory activity in C57BL/6J mouse model of MOG (35 to 55 residues)/pertussis toxin/complete Freund's adjuvant-induced experimental allergic encephalomyelitis assessed as reduction in development of clinical symptoms at 200 mg/kg, ig administered daily starting from 7 days post-immunization up to 26 days; type: functional, organism-based
# How it was run: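 MOG35-55/CFA EAE mice received daily saline vehicle, 100 or 200 mg/kg drug, or dexamethasone 10 mg/kg from day 7 post-immunisation. Clinical signs were scored on a 0-5 scale (e.g. 3 = complete bilateral hind limb paralysis, 5 = death). Mean scores used n=5.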
# [4] = system: RAW264.7; assay: Modulation of M2 polarization in mouse RAW264.7 cells assessed as up regulation of MRC1 mRNA expression at 300 nM measured after 24 hrs by qRT-PCR analysis; type: functional, cell-based
# [5] = system: Mus musculus; assay: (§1) Inhibition of M1 polarization in C57BL/6J mouse model of MOG (35 to 55 residues)/pertussis toxin/complete Freund's adjuvant-induced experimental allergic encephalomyelitis assessed as CD86 level in spleen at 200 mg/kg, ig administered daily starting from 7 days post-immunization measured after 13 to 19 days post-immunization by flow cytometry analysis (reference value: 11.8%); type: functional; design: scale not given: the % may be the effect or the level left
# How it was run: (§2)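 MOG35-55/CFA EAE mice were dosed daily in saline from day 7 and sampled between days 13 and 19. Cells came from spleen and dLN by mechanical dissociation and from CNS by collagenase IV/Percoll. They were stained for F4/80 with CD206 (M2) or CD86 (M1), and each was read by flow cytometry as a percentage of total F4/80+ macrophages.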
# [6] = system: Mus musculus; assay: Antiinflammatory activity in C57BL/6J mouse model of MOG (35 to 55 residues)/pertussis toxin/complete Freund's adjuvant-induced experimental allergic encephalomyelitis assessed as reduction in infiltration in spinal cord at 200 mg/kg, ig administered daily starting from 7 days post-immunization measured after 14 days post-immunization by H and E staining based microscopic analysis; type: functional, organism-based
# How it was run: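 EAE mice dosed daily in saline from day 7 were perfused with PBS and fixed in 4% PFA on day 14; spinal cords were taken. For LFB, frozen OCT sections sat 3 h in 0.1% Luxol Fast Blue at 56-60°C, were differentiated in 0.05% lithium carbonate for 10-12 s, cleared in 70% ethanol, dehydrated and mounted. For H&E, paraffin sections were stained to assess inflammation.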
# [7] = Cmax in Sprague-Dawley rat at 10 mg/kg, iv administered as single dose by LC/MS analysis; type: ADME, organism-based; design: dose 10 mg/kg, route intravenous; details: in vivo
# How it was run: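 Single dose in rats; venous blood (100 µL) drawn at 0, 0.5, 1, 2, 4, 8 and 12 h, plasma separated by centrifugation and held at -20 °C. Compound measured by LC/MS; Cmax, Tmax, t1/2 and AUC derived from the concentration–time data.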
# [8] = system: Mus musculus; assay: Antiinflammatory activity in C57BL/6J mouse model of MOG (35 to 55 residues)/pertussis toxin/complete Freund's adjuvant-induced experimental allergic encephalomyelitis assessed as effect on dendritic cell population in CNS by measuring change in CD11c level at 200 mg/kg, ig administered daily starting from 7 days post-immunization measured after 13 to 19 days post-immunization by flow cytometry analysis; type: functional, organism-based
# How it was run: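 MOG35-55/CFA EAE mice were dosed daily in saline from day 7 and sampled between days 13 and 19. Spleens and dLNs were mechanically dissociated to single cells. CNS cells came from collagenase IV digestion and a 70%/30% Percoll gradient. Cells were surface-stained with fluorochrome antibodies, including CD4, CD11b, CD11c and MHC-II, and analysed by flow cytometry.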
# [9] = Oral bioavailability in Sprague-Dawley rat at 50 mg/kg administered as single dose via gavage by LC/MS analysis; type: ADME, organism-based; details: in vivo
# [10] = biological target: T1, Signal transducer and transcription activator 6 (Mus musculus) (UniProt P52633); assay: Stimulation of STAT6 phosphorylation at […] residue in mouse RAW264.7 cells at 300 nM measured after 4 to 24 hrs by Western blot analysis; type: cell-based
# T1 sequence (whole entry): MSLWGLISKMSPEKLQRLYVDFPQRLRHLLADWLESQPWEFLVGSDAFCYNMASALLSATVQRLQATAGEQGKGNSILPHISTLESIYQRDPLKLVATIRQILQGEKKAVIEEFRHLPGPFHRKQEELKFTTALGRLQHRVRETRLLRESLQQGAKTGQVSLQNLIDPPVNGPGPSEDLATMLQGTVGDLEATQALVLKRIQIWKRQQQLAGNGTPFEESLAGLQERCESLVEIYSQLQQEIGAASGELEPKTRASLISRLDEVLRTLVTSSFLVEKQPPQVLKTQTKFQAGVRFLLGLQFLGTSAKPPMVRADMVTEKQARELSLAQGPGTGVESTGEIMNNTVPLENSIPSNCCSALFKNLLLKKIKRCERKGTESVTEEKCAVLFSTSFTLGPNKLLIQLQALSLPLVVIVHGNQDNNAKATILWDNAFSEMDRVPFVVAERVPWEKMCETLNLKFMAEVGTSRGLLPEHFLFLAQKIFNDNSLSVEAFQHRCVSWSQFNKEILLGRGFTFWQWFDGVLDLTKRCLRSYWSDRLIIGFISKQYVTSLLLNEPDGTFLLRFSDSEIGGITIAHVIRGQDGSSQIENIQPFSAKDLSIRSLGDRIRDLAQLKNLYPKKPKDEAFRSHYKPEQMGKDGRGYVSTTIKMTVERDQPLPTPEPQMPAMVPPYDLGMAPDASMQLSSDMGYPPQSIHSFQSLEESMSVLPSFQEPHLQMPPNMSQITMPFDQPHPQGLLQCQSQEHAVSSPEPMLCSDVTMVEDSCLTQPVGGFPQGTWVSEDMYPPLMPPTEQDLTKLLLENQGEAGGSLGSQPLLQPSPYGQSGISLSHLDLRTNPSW
# How it was run: (§3)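 Cell lysates separated by SDS-PAGE, transferred to PVDF and probed for Akt, p-Akt(308), p-Akt(473), Stat3, p-Stat3(Y705), Stat6 and p-Stat6; ECL detection, GAPDH as loading control.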
# [11] = Toxicity in ICR mouse assessed as adverse effect at 400 mg/kg, ig administered daily for 14 days; type: organism-based; details: in vivo, po, 336 h
# How it was run: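 Repeated-dose study in healthy mice over 14 days. Read-outs were body weight change, serum parameters, and organ-to-body and organ-to-brain weight ratios.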
# [12] = biological target: RAC-alpha serine/threonine-protein kinase (Mus musculus) (UniProt P31750); assay: Stimulation of AKT phosphorylation at 308 residue in mouse RAW264.7 cells at 300 nM measured after 4 to 24 hrs by Western blot analysis; type: cell-based; how it was run: as §3
# Chain of RAC-alpha serine/threonine-protein kinase (Mus musculus) (P31750 whole entry): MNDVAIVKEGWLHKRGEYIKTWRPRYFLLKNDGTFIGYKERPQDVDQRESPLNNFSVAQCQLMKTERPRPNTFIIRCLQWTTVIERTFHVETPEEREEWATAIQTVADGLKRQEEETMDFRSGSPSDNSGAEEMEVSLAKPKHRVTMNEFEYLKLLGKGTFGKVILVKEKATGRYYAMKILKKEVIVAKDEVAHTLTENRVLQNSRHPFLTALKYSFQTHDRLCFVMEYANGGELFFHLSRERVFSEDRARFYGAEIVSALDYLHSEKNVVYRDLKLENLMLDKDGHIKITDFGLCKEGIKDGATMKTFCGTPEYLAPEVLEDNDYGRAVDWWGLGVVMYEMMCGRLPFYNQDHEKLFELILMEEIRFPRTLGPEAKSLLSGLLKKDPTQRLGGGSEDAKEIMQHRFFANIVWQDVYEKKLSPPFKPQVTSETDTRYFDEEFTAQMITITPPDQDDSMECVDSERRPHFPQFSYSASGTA
# [13] = system: Mus musculus; assay: as §1, with “Induction” for “Inhibition”, “M2” for “M1”, “CD206” for “CD86”, “23.4%)” for “11.8%)”; type: functional; how it was run: as §2
# [14] = Ratio of AUC (0 to t) to AUC (0 to infinity) in Sprague-Dawley rat at 10 mg/kg, iv administered as single dose […]; type: ADME, organism-based; details: in vivo
# [15] = system: RAW264.7; assay: Inhibition of M1 polarization in mouse RAW264.7 cells assessed as down regulation of IL6R mRNA expression at 300 nM measured after 24 hrs by qRT-PCR analysis; type: functional, cell-based
structure (smiles),measurement,setting,value
Cl.Cn1ncc(Cl)c1-c1ccc(C(=O)N[C@@H]2CNCC[C@H]2c2cccc(F)c2)cc1,Activity,[1],Active
same,inhibition,[2],Active
same,Activity,[3],Active
same,Activity,[4],Active
same,Activity,[5],6.9%
same,Activity,[6],Active
same,Cmax,[7],1000 ng/mL
same,Activity,[8],inactive
same,bioavailability,[9],50.6%
same,Activity,[10],inactive
same,Activity,[11],Non-Toxic
same,Activity,[12],Active
same,Activity,[13],37.2%
same,Ratio AUC,[14],98.75%
same,inhibition,[15],Active
